# Measurements taken from publication PMC5575935 (Journal of the American Chemical Society, 2017).
# Substitutions are numbered along the chain they refer to.
# What was measured:
# MAP2K6 [1] = molecular target: T1, MAP2K6 (Homo sapiens, UniProt P52564); experiment: IDUP library × library selection, enrichment of ligand:protein barcodes; format: binding
# T1 sequence (P52564 1-334): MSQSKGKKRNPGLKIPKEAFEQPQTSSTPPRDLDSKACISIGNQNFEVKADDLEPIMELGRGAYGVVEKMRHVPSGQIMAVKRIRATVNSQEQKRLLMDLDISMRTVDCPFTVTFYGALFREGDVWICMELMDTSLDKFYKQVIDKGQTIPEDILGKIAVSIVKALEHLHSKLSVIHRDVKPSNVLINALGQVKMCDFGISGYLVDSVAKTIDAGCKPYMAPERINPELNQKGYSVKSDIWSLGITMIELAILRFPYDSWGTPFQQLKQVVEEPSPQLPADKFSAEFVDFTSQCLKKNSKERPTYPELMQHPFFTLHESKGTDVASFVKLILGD
# Procedure, shortened: (§1)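 Kinases were expressed as SNAP fusions by transient transfection of pDEST-SNAP-kinase vectors into HEK293T cells. Each unpurified lysate was labelled with a 31-nt benzylguanine-linked oligonucleotide carrying a unique 6-nt barcode and a common 3′ 8-nt hybridization region. The pooled protein library was combined with 2 pmol of an equimolar library of 136 DNA-linked compounds. IDUP primer extension followed, and extended products encoding protein:ligand pairs were PCR-amplified for barcode enrichment.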
# MAP2K6 and other MAP2Ks = experiment: LanthaScreen Eu binding assays on MAP2K family members; set-up: species or system human; conditions: LanthaScreen Eu assays and initial IDUP assay
# [2] = molecular target: T2, C38A point mutant of MAP2K6EE (Homo sapiens, UniProt P52564, C38A/S207E/T211E); experiment: Z′-LYTE kinase activity after preincubation with EA and dialysis; format: biochemical; conditions: C38A MAP2K6EE preincubated with 100 µM EA, then dialyzed; vs DMSO
# T2 sequence (P52564 1-334 C38A/S207E/T211E): T1 sequence (P52564 1-334) with C38A, S207E, T211E
# Procedure, shortened: (§2)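 The kinase, either MAP2K6EE (S207E/T211E) or its C38A variant, was incubated with 100 µM test compound or DMSO. It was then dialyzed to remove free compound. Z′-LYTE kinase activity was measured as a function of kinase concentration.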
# [3] = molecular target: T3, MAP2K6EE (constitutively active MAP2K6 mutant, S207E and T211E) (Homo sapiens, UniProt P52564, S207E/T211E); experiment: as above; format: biochemical; conditions: MAP2K6EE incubated with 100 µM EA, then dialyzed into EA-free buffer; vs DMSO
# T3 sequence (P52564 1-334 S207E/T211E): T1 sequence (P52564 1-334) with S207E, T211E
# Procedure, shortened: as §2
# GSK3α [4] = molecular target: T4, GSK3α (Homo sapiens, UniProt P49840); experiment: Z′-LYTE kinase inhibition assay; format: biochemical; conditions: non-DNA tagged ligand
# T4 sequence (P49840 whole entry): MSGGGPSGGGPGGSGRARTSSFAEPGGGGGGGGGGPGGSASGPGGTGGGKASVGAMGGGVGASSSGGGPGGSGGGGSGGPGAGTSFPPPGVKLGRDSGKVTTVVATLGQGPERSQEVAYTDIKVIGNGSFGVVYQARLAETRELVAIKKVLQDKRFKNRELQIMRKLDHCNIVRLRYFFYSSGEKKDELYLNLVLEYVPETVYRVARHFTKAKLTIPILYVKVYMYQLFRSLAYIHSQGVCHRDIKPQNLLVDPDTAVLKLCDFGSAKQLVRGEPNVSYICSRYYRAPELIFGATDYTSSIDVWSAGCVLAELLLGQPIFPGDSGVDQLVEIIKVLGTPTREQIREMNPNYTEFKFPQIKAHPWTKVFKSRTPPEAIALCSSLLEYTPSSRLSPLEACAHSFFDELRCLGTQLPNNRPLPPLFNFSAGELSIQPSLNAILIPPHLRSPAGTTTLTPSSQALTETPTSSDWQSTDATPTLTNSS
# GSK3α [5] = molecular target: T4, GSK3α; experiment: IDUP library × library selection, enrichment of ligand:protein barcodes; format: binding
# Procedure, shortened: as §1
# MAP2K6 [6] = molecular target: T1, MAP2K6; experiment: Z′-LYTE kinase inhibition assay; format: biochemical; conditions: nonelectrophilic analogs relative to EA
compound,measurement,setting,value
"C=C(CC)C(=O)c1ccc(OCC(=O)O)c(Cl)c1Cl [EA, ethacrynic acid]",IDUP enrichment,MAP2K6 [1],4.7 fold
same,affinity for MAP2K6 compared with other MAP2Ks,MAP2K6 and other MAP2Ks,higher affinity for MAP2K6 than other MAP2Ks
same,loss in inhibition potency,[2],~ 3.3 fold
same,apparent loss of kinase activity,[3],9 fold
"Cl.Cn1cc(C2=C(c3c4n(c5ccccc35)CCC(CN)C4)C(=O)NC2=O)c2ccccc21 (centres unmarked) [bisX, bisindolylmaleimide X]",IC50,GSK3α [4],115 nM
same,IDUP enrichment,GSK3α [5],4.7 fold
CCC(C)C(=O)c1ccc(OCC(=O)O)c(Cl)c1Cl (centres unmarked) [dihydro-ethacrynic acid],fold weaker inhibition of MAP2K6 than EA,MAP2K6 [6],> 30 fold
O=C(O)COc1ccc(C(=O)c2cccs2)c(Cl)c1Cl [tienilic acid],fold weaker inhibition of MAP2K6 than EA,MAP2K6 [6],> 30 fold
